Results gathered from unrelated publications.
Protocols differ between the studies behind these lines.
Observed: cell growth or viability

| SMILES | cell line | technique | time | IC50 |
| --- | --- | --- | --- | --- |
| CCCCC(=O)Nc1ccc(-c2ccc3ncn(CCC)c(=O)c3c2)cc1 | NCI-H1975 | CCK-8 | 72 h | 9.81 µM |
| O=C(Nc1ccc(F)cc1)Nc1nc2cc(-c3ccc4ncn(CC(=O)N5CCOCC5)c(=O)c4c3)ccc2s1 | NCI-H1975 | MTT | 72 h | > 20 µM |
| Cc1ncsc1-c1ccc(CNC(=O)[C@@H]2C[C@@H](O)CN2C(=O)[C@@H](NC(=O)C2(F)CC2)C(C)(C)C)c(OCCOc2ccc(CN3CCN(c4cc(-c5ccccc5O)nnc4N)CC3)cc2)c1 | HCC515 | ATP luminescence | 7 days | 0.261 µM |
| Cc1cnc(Nc2ccc(OCCN3CCCC3)cc2)nc1Nc1cccc(S(=O)(=O)NC(C)(C)C)c1 | SET-2 | CCK-8 |  | 1.01 µM |
| CN1CCC(NC2CCc3[nH]c4c(C(N)=O)ccc(-c5ccccc5Cl)c4c3C2)CC1 (centres unmarked) | Pfeiffer |  | 96 h | 0.0257 µM |
| O=C(Nc1ccc(Cl)cc1)Nc1nc2cc(-c3ccc4ncn(CCN5CCOCC5)c(=O)c4c3)ccc2s1 | NCI-H1975 | MTT | 72 h | > 20 µM |
| Nc1nnc(-c2ccccc2O)cc1N1CC2CCC(C1)N2c1ccnc(F)c1 | HCC515 | ATP luminescence | 7 days | > 1 µM |
| COc1cc(C2C3=C(COC3=O)N(CCO)c3cc4c(cc32)CCC4)cc(OC)c1OC (centres unmarked) | HEK293 | ATP luminescence | 48 h | 1.55 µM |
| CCOc1ccc(Nc2c3c(nc4ccccc24)CCC3)cc1 | HEK293 | resazurin | 72 h | 18.1 µM |
| CCCCn1cnc2ccc(-c3ccc(NC(=O)Nc4ccc(C(F)(F)F)cc4)nc3)cc2c1=O | NCI-H1975 | CCK-8 | 72 h | 6.85 µM |
| O=C(Nc1ccc(C(F)(F)F)cc1)Nc1nc2cc(-c3ccc4ncn(CCN5CCOCC5)c(=O)c4c3)ccc2s1 | NCI-H1975 | MTT | 72 h | 1.77 µM |
| Nc1cccc2c1C(=O)N(C1CCC(=O)NC1=O)C2=O (centres unmarked) | TMD8 | CCK-8 | 7 days | > 20 µM |
| CCCn1cnc2ccc(-c3ccc(N4CCC(C)CC4=O)nc3)cc2c1=O (centres unmarked) | NCI-H1975 | CCK-8 | 72 h | > 10 µM |
| O=C(Nc1cccc(F)c1)Nc1nc2cc(-c3ccc4ncn(Cc5ccccc5)c(=O)c4c3)ccc2s1 | NCI-H1975 | MTT | 72 h | > 20 µM |
| CCCCCC(=O)Nc1ccc(-c2ccc3ncn(CCC)c(=O)c3c2)cn1 | NCI-H1975 | CCK-8 | 72 h | 0.074 µM |
| Nc1ccn([C@@H]2O[C@H](CO)[C@@H](O)C2(F)F)c(=O)n1 | HEK293 | MTT | 48 h | 17.4 µg/mL |
| COc1ccc(NC(=O)Nc2nc3cc(-c4ccc5ncn(CCN6CCOCC6)c(=O)c5c4)ccc3s2)cc1 | NCI-H1975 | MTT | 72 h | > 20 µM |
| CCCCn1cnc2ccc(-c3ccc(NC(=O)NCCC)nc3)cc2c1=O | NCI-H1975 | CCK-8 | 72 h | 8.75 µM |
| CN(C)CCn1cnc2ccc(-c3ccc4sc(NC(=O)Nc5ccc(F)cc5)nc4c3)cc2c1=O | NCI-H1975 | MTT | 72 h | 1.39 µM |
| O=C(Nc1ccc(-c2ccc3ncn(Cc4ccc5c(c4)OCO5)c(=O)c3c2)cn1)c1ccccc1 | NCI-H1975 | CCK-8 | 72 h | > 10 µM |
